Screening results: PubChem, several laboratories
PABP1 MLLE inh – inhibitors of PABP1 MLLE–PAM2 peptide binding, primary screen, biochemical, fluorescence polarization, FITC-PAM2, GST-MLLE. Polyadenylate-binding protein 1 (Homo sapiens), P11940. inhibition, % at 20 µM. 0.36% of 360,000 active. AID 588489, 2011; in the data active = inhibition above about 35%, passing the limit was not always enough;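 note: plate controls were DMSO wells with GST-MLLE for no effect and wells lacking GST-MLLE protein for full effect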
HCV NS3 hel inh – inhibitors of HCV NS3 helicase, primary screen, biochemical, Cy5 molecular beacon fluorescence | NS3 helicase DNA unwinding | 0.56% of 290,000 active | inhibition, % at 10.9 µM | Hepatitis C virus NS3 helicase | AID 1800, 2009;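 active = inhibition above the mean of all tested compounds plus 3 SD, set per campaign, cut at about 35% in these data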;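 note: 0% = DMSO wells and 100% = thioflavine S control wells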
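Compound dosing – single dose, 10.9 µM nominal final, DMSO 0.8% final · System – NS3 helicase fragment of HCV · Buffer or medium – MOPS pH 6.5, MgCl2, DTT, Tween20, BSA · Signal – Cy5 beacon fluorescence read at start and 1 h · Also added – annealed dual-labelled DNA beacon duplex, ATP-started · Schedule – 1 h at 25 °C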
PABP FP inh – PABP poly(A) RNA binding inhibitors, primary screen, biochemical, fluorescence polarization, uHTS | inhibition, % at 35 µM | Polyadenylate-binding protein 1 (Homo sapiens), P11940 | 1% of 290,000 active;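 note: calls also rest on retests at 20 µM and on dose response follow-up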
ZTA DNA inh – blocks Epstein-Barr virus ZTA, an EBNA-1 counter-screen; ZTA-DNA binding, fluorescence polarization; 0.15% of 320,000 active; inhibition, % at 11 µM; in the data active = inhibition above about 33%
Target sequence (P03206 whole entry, looked up): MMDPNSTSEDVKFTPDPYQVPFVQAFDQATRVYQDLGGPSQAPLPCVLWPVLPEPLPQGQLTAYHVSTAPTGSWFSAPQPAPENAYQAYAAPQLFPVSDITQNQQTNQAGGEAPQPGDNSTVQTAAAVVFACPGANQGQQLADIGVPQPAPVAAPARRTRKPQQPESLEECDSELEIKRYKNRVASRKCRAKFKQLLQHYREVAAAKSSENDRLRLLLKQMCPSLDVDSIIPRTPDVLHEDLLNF
eIF4H inh – human eIF4H binding inhibitors, primary screen, translation initiation inhibitor project, biochemical, uHTS, fluorescence polarization; inhibition, % at 35 µM; 0.94% of 290,000 active; eIF4H fluorescence polarization binding assay;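 note: calls also rest on retests at 20 µM and on dose response follow-up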
EBNA-1 inhibitor – EBNA-1 DNA-binding inhibitors, primary screen, biochemical, fluorescence polarization. inhibition, % at 14.8 µM. 0.34% of 300,000 active; in the data active = inhibition above about 28%
Active calls of the source: *; i = inactive; · = no result shown; + = active, no number. A selection: hits, their analogues and other compounds. The true share with any hit is near 2.1%. Unless noted, the rule behind the calls is not given here.

SMILES | PABP1 MLLE inh | HCV NS3 hel inh | PABP FP inh | ZTA DNA inh | eIF4H inh | EBNA-1 inhibitor
Cc1cn(-c2cc(NC(=O)c3ccc(C)c(NC(=O)c4cccc(-c5cn[nH]c(=O)c5)c4)c3)cc(C(F)(F)F)c2)cn1 | 18.0 | -41.3 | -4.4 | 15.1 | -2.8 | 9.5
Cc1ccc2ncccc2c1NS(=O)(=O)c1ccccc1 | -110.5 | -2.1 | 39.0 | -18.1 | 8.4 | -0.8
O=C(NC(=S)Nc1ccc2c(c1)OCCO2)c1cccc(Br)c1 | 40.0* | -0.1 | 5.4 | 4.7 | 0.4 | -5.4
COc1ccc(Nc2c([N+](=O)[O-])ccc3c2=NC2(CCCCC2)N=3)cc1 | 13.6 | 13.7 | -18.3 | 3.7 | -1.7 | 1.7
Cc1ccc(C2CC(=O)Oc3cc(O)ccc32)cc1 (stereo not given) | 7.1 | 0.3 | 4.5* | 1.3 | 50.3* | -9.1
O=Cc1coc2ccc3ccccc3c2c1=O | 40.2* | 33.6 | 30.9 | 27.4 | -4.9 | 0.0
Cc1cccc(NC(=O)CSc2nnc(-c3ccc(S(=O)(=O)N4CCCC4)cc3)o2)c1 | -23.9 | 0.8 | 2.0 | -12.5 | -6.5 | -3.1
Cc1cnc(C(=O)NCc2ccc(Cl)cc2Cl)cn1 | -11.6 | 1.6 | 71.0* | -1.7 | + | 3.0
CN(Cc1cnc2nc(N)nc(N)c2n1)c1ccc(C(=O)NC(CCC(=O)O)C(=O)O)cc1 (stereo not given) | 67.3* | · | · | · | · | ·
CC[n+]1c(/C=C/N(C)c2ccccc2)n(-c2ccccc2)c2ccc(-c3nc4ccccc4s3)cc21 | -158.7 | -31.9 | 0.6 | 42.0* | -2.0 | 15.1
O=C(C[C@H]1C/C=C/CC[C@@H](Cc2ccc(F)cc2)C(=O)O[C@@H](c2ccccc2)CNC1=O)NCCO | 6.1 | · | · | · | · | ·
C#CCOCCOCCOCCNc1nc(N2CCN(C(=O)Cn3cc(CCCN=C(N)N)nn3)CC2)nc(N2CCN(C(=O)[C@H](CCCCN)n3cc(CC(C)O)nn3)CC2)n1 (stereo not given in full) | 7.6 | · | · | 6.0 | · | 0.9
N#Cc1c(-c2ccco2)cc(-c2cccnc2)nc1N | -12.7 | 8.5 | 110.5* | -11.0 | 95.9* | -7.8
Cc1nc(N)ncc1-c1ccc2c(c1)OCO2 | -22.5 | -2.3 | 1.1 | -7.6 | 3.7 | 3.6
CCN(CC)CCCC(C)NC(=O)c1ccc(C(F)(F)F)cc1 (stereo not given) | -3.6 | -4.2 | 54.4* | 12.3 | + | 4.4
O=C(CNC(=O)/C=C/c1ccco1)N=Nc1c(O)[nH]c2ccccc12 | 8.8 | 19.4 | 57.2* | 11.0 | 88.0* | 8.6
CCCCOC(=O)c1cc(=O)[nH]c(=O)[nH]1 | -5.0 | 1.9 | 60.7* | -4.5 | -4.3 | -6.0
COCCOC(=O)C(C#N)c1nc2ccccc2nc1N1CCN(Cc2ccccc2)CC1 (stereo not given) | 13.2 | -4.7 | 52.0 | 9.7 | 36.9 | 0.0
O=C1NN(CCO)C(=S)Nc2ccccc21 | 35.8* | · | · | · | · | ·
COCCOC(=O)c1c(C)oc2ccc(OC(=O)c3ccco3)cc12 | 18.0 | -0.1 | 0.9 | 2.5 | 2.8 | 5.2
COCCN1C=C2C(=O)C(C)(OC(=O)CCC(=O)OC)C(=O)C(Br)=C2C=C1c1ccc(OC)cc1 (stereo not given) | 15.3 | · | · | -2.0 | · | 3.7
CC(=O)NC1=C(N(C)C2CCS(=O)(=O)C2)C(=O)c2ccccc2C1=O (stereo not given) | 22.6 | -26.3 | 5.8 | -13.9 | -4.4 | -0.1
O=C(O)c1ccccc1SC1CC(=O)N(c2cccc3ccccc23)C1=O (stereo not given) | 39.5* | -6.5 | -2.2 | · | 0.5 | ·
COCc1cc(C)nc(SCC(=O)Oc2ccc(Cl)cc2)c1C#N | 7.6 | 4.3 | 54.1* | 16.5 | + | 1.8
Cc1sc2ncnc(SCC#N)c2c1C | -5.8 | 3.6 | 111.5 | -0.3 | 36.6* | 14.4
SMILES | PABP1 MLLE inh | HCV NS3 hel inh | PABP FP inh | ZTA DNA inh | eIF4H inh | EBNA-1 inhibitor
O=C(Nc1nccs1)[C@@H]1CC=C[C@@H]2CCN(Cc3ccccc3)C(=O)[C@@H]21 | 4.0 | · | · | 1.6 | · | -13.5
COc1cc(CCC(=O)Nc2ccc(Br)c(C(F)(F)F)c2)cc(OC)c1OC | 0.9 | -3.1 | 100.2* | 5.9 | + | 5.0
Nc1c(C(=O)C2CC2)sc2nc(-c3cccs3)cc(C(F)(F)F)c12 | i | -5.8 | 107.8 | -6.2 | 94.4* | -6.4
O=C(NC(=S)Nn1cnc2c(cnn2-c2ccccc2)c1=O)c1ccc(Oc2ccccc2)cc1 | 35.1 | 1.4 | 3.5 | -0.7 | 10.1 | 31.0*
Cc1cc(C)cc(C(O)c2ncc(-c3ccccc3C(F)(F)F)[nH]2)c1 (stereo not given) | 6.7 | · | · | · | · | ·
C(=N\Nc1nc(-c2ccccc2)cs1)/c1ccco1 | 16.9 | 33.7 | 4.1 | 0.9 | -2.5 | 2.5
